# Reference: ChEMBL document CHEMBL3271934, “Inhibition of separated forms of phosphodiesterases from pig coronary arteries by uracils and by 7-substituted derivatives of 1-methyl-3-isobutylxanthine” (J Med Chem, 1976)
# Active and inactive are the calls of the source. The calls are words filed in the database; no cut-off is given here.
# Assays:
# Sus scrofa [1] = species on record: Sus scrofa; test: Inhibition of phosphodiesterase (peak-1) isolated from pig coronary artery assessed as inhibition of cGMP hydrolysis at 10^-4 M using 1 uM cGMP substrate in presence of 3% Me2SO
# In short: (§1)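 Percent inhibition was measured at a single 10^-4 M concentration against a separated pig coronary artery phosphodiesterase form. Conditions: 1 μM substrate, 30°, 30 min, enzyme dilution giving 10–20% uninhibited hydrolysis, final 3% Me2SO in all tubes including blank. Peak I was assayed with an optimal amount of activator (15 μg protein). Results are duplicate determinations, mean ± SEM over separate enzyme preparations.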
# Sus scrofa [2] = species on record: Sus scrofa; test: Inhibition of phosphodiesterase (peak-1) isolated from pig coronary artery assessed as inhibition of cAMP hydrolysis at 10^-4 M using 1 uM cAMP substrate in presence of 3% Me2SO; in short: as §1
# Sus scrofa [3] = species on record: Sus scrofa; test: Inhibition of phosphodiesterase (peak-2) isolated from pig coronary artery assessed as inhibition of cAMP hydrolysis at 10^-4 M using 1 uM cAMP substrate in presence of 3% Me2SO; in short: as §1
# [4] = Inhibition of phosphodiesterase (peak-2) isolated from pig coronary artery assessed as inhibition of cAMP hydrolysis using 1 uM cAMP substrate in presence of 3% Me2SO; settings: Sus scrofa; read-out: I50
# In short: (§2)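 Enzyme is a separated phosphodiesterase form from pig coronary arteries, assayed with 1 μM substrate at 30° for 30 min. Enzyme dilution gave 10–20% hydrolysis without inhibitor. Compounds were added from 30% Me2SO, giving a final 3% Me2SO in all tubes. Peak I received an optimal amount of activator (15 μg protein). I50 was read from concentration–percent inhibition curves spanning 10^-7 to 10^-4 M (10^-3 M if soluble). MIX reference was run each experiment. Results are mean ± SEM of duplicate determinations across enzyme preparations.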
# [5] = Inhibition of phosphodiesterase (peak-1) isolated from pig coronary artery assessed as inhibition of cAMP hydrolysis using 1 uM cAMP substrate in presence of 3% Me2SO; settings: Sus scrofa; read-out: I50; in short: as §2
# [6] = Inhibition of phosphodiesterase (peak-1) isolated from pig coronary artery assessed as inhibition of cGMP hydrolysis using 1 uM cGMP substrate in presence of 3% Me2SO; settings: Sus scrofa; read-out: I50; in short: as §2
# Sus scrofa [7] = species on record: Sus scrofa; test: Inhibition of phosphodiesterase (peak-1) isolated from pig coronary artery assessed as inhibition of cAMP hydrolysis at 10^-7 to 10^-4 M using 1 uM cAMP substrate in presence of 3% EtOH
# Sus scrofa [8] = species on record: Sus scrofa; test: Inhibition of phosphodiesterase (peak-1) isolated from pig coronary artery assessed as inhibition of cGMP hydrolysis at 10^-7 to 10^-4 M using 1 uM cGMP substrate in presence of 3% EtOH
# Sus scrofa [9] = species on record: Sus scrofa; test: Inhibition of phosphodiesterase (peak-2) isolated from pig coronary artery assessed as inhibition of cAMP hydrolysis at 10^-7 to 10^-4 M using 1 uM cAMP substrate in presence of 3% EtOH
Compound,inhibition (Sus scrofa [1]),inhibition (Sus scrofa [2]),inhibition (Sus scrofa [3]),IC50 [4],IC50 [5],IC50 [6],inhibition (Sus scrofa [7]),inhibition (Sus scrofa [8]),inhibition (Sus scrofa [9])
CC(C)Cn1c(N)c(NCc2ccccc2)c(=O)n(C)c1=O,30%,37%,9%,–,–,–,–,–,–
Cn1c(N)c(NCc2ccccc2)c(=O)n(C)c1=O,17%,26%,15%,–,–,–,–,–,–
CC(C)Cn1c(=O)n(C)c(=O)c2c1ncn2Cc1ccccc1[N+](=O)[O-],–,–,–,142 µM,41 µM,60 µM,–,–,–
CC(C)Cn1c(=O)n(C)c(=S)c2c1ncn2Cc1ccccc1,–,–,–,28 µM,2.7 µM,3.3 µM,–,–,–
C#CCn1cnc2c1c(=O)n(C)c(=O)n2CC(C)C,–,–,–,65 µM,28 µM,36 µM,–,–,–
COc1ccccc1Cn1cnc2c1c(=O)n(C)c(=O)n2CC(C)C,–,–,–,75 µM,19 µM,26 µM,–,–,–
CC(C)Cn1c(=O)n(C)c(=O)c2nc[nH]c21 [ISOBUTYLMETHYLXANTHINE],–,–,–,15 µM,3.9 µM,6.3 µM,Active,Active,Active
CC(C)Cn1c(=O)n(C)c(=O)c2c1ncn2C,–,–,–,126 µM,55 µM,65 µM,–,–,–
CC(C)Cn1c(=O)n(C)c(=O)c2c1ncn2CCc1ccccc1,–,–,41%,> 100 µM,17 µM,28 µM,–,–,–
CC(C)Cn1cc(NCc2ccccc2)c(=O)n(C)c1=O,10%,17%,6%,–,–,–,–,–,–
CC(C)Cn1c(=O)n(C)c(=O)c2c1ncn2CC1CC1,–,–,–,20 µM,3.7 µM,6.1 µM,–,–,–
CC(C)Cn1c(=O)n(C)c(=O)c2c1ncn2Cc1ccccc1,–,–,–,108 µM,3.6 µM,4.4 µM,Active,Active,Active
CC(C)Cn1c(=O)n(C)c(=O)c2c1ncn2Cc1ccc(Cl)cc1,–,–,–,43 µM,2.3 µM,2.1 µM,–,–,–
CC(C)Cn1c(=O)n(C)c(=O)c2c1ncn2Cc1ccc([N+](=O)[O-])cc1,–,–,44%,> 100 µM,27 µM,34 µM,–,–,–
CC(C)CCn1cnc2c1c(=O)n(C)c(=O)n2CC(C)C,–,–,36%,> 100 µM,19 µM,16 µM,–,–,–
CC(C)Cn1c(=O)n(C)c(=O)c2c1ncn2Cc1cccc(Cl)c1,–,–,–,48 µM,1.3 µM,2.1 µM,–,–,–
CC(C)Cn1c(=O)n(C)c(=S)c2[nH]cnc21,–,–,–,6.8 µM,5.5 µM,7.1 µM,–,–,–
COc1cc(Cn2cnc3c2c(=O)n(C)c(=O)n3CC(C)C)cc(OC)c1OC,–,–,31%,> 100 µM,35 µM,46 µM,–,–,–
CC(C)Cn1c(=O)n(C)c(=O)c2c1ncn2Cc1ccncc1,–,–,30%,> 300 µM,105 µM,146 µM,–,–,–
